Test results from BindingDB's records for doi:10.1039/c1md00059d (Centre National De La Recherche Scientifique, 2011).

target: T1, Vitamin D3 receptor A (Danio rerio, UniProt Q9PTN2); assay: Agonist activity at zebrafish VDR LBD assessed as binding affinity to TAMRA-labeled SRC-1 peptide by fluorescence anisotropy assay
T1 sequence (Q9PTN2 whole entry): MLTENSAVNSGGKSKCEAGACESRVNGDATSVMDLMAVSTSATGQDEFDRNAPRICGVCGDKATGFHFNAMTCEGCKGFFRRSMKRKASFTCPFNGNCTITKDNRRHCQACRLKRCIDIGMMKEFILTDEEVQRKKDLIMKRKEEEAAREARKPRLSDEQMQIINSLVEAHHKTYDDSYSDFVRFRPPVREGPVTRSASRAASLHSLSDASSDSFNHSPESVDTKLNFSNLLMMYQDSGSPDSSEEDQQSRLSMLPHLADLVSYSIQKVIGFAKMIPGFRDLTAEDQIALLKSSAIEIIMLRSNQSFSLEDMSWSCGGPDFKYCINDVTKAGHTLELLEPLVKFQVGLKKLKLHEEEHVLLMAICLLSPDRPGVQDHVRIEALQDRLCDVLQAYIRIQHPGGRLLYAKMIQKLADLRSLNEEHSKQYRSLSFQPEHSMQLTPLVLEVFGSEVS
Summary of the method: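 Titrations were run in the presence of ligand, and peptide recruitment was monitored by fluorescence anisotropy to derive kd.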

| Kd | SMILES |
| --- | --- |
| 3.3 µM | C=C1/C(=C\C=C2/CCC[C@]3(C)[C@@H](C(CCCC(C)(C)O)CCCC(C)(C)O)CC[C@@H]23)C[C@H](O)C[C@H]1O |
| 1.8 µM | [2H]C([2H])([2H])C(O)(CCC[C@@H](CC#CC(O)(C(F)(F)F)C(F)(F)F)[C@H]1CC[C@H]2/C(=C/C=C3C[C@H](O)C[C@@H](O)C3)CCC[C@]12C)C([2H])([2H])[2H] |
| 1.8 µM | [2H]C([2H])([2H])C(O)(CCC[C@H](CC#CC(O)(C(F)(F)F)C(F)(F)F)[C@H]1CC[C@H]2/C(=C/C=C3C[C@H](O)C[C@@H](O)C3)CCC[C@]12C)C([2H])([2H])[2H] |
